The text below walks through data of PMC6771261 (Journal of natural products, 2019).

One assay deals with HRECs. The assay can be described thus: Matrigel based tube formation assay. Type of assay: cell-based, human. As to conditions: HRECs on Matrigel, 8 hours, different concentrations. The essentials: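 HRECs (passage 5–8) in EGM-2 were seeded at 15,000 cells per well onto Matrigel-coated wells, with DMSO vehicle or a range of test compound concentrations. A known antiangiogenic homoisoflavonoid served as positive control. After 8 h, wells were imaged and tube length was quantified by image analysis. Mean ± SEM, n=3–6 wells, duplicate experiments; one-way ANOVA with Dunnett's post hoc test vs DMSO.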

The subject of the next assay is Y79 retinoblastoma cells. As to conditions: read-out: GI50 (Y79); as reported; cited from earlier work.
The test system of assay [1] is HRECs (human retinal microvascular endothelial cells). The following applies: read-out: GI50 (HREC); as reported; cited from earlier work.
For assay [2], the system named is HUVECs (human umbilical vein endothelial cells). As to conditions: read-out: GI50 (HUVEC); as reported; cited from earlier work.
In assay [3] the test system is 92–1 uveal melanoma cells. As to conditions: read-out: GI50 (92–1); as reported; cited from earlier work.

As for `COc1ccc(/C=C2\COc3cc(OC)c(OC)c(O)c3C2=O)cc1O` [Compound 48, (E)-5-hydroxy-6,7-trimethoxy-3-(3ʹhydroxy-4ʹ-methoxybenzylidene)-4-chromanone], the “ability of HRECs to form tubes (tubule length compared to DMSO control)” value with HRECs was “effective”. For `CCOc1ccc(C(=O)/C=C/c2ccc(OC)c(OC)c2)c(O)c1C` [Compound 50, (E)-3-(3,4-dimethoxylphenyl)-1-(4-ethoxy-2-hydroxy-3-methyl-phenyl)prop-2-en-1-one], in the assay with HRECs, the “ability of HRECs to form tubes (tubule length compared to DMSO control)” value is “effective”. Regarding `COc1ccc(CC2COc3cc(O)c(OC)c(O)c3C2=O)cc1O` (stereo not shown) [cremastranone], the GI50 in the assay with Y79 retinoblastoma cells was 9.8 µM; in assay [1], 0.22 µM; in assay [2], 0.38 µM; in assay [3] it was 48 µM. Take `COc1ccc(C[C@@H]2COc3cc(OC)c(OC)c(OC)c3C2=O)cc1O` [Compound 45, 5,6,7-trimethoxy-3(R)-(3ʹhydroxy-4ʹ-methoxybenzyl)-4-chromanone]: the “ability of HRECs to form tubes (tubule length compared to DMSO control)” value in the assay with HRECs was “effective”.
